Experimental data reported in publication PMC9893515 (Bioorganic chemistry, 2021).
Read-outs that look alike come from different tables or passages of the source.

Target: T1, recombinant human TDP2 (Homo sapiens, UniProt O95551)
T1 sequence (O95551 1-362): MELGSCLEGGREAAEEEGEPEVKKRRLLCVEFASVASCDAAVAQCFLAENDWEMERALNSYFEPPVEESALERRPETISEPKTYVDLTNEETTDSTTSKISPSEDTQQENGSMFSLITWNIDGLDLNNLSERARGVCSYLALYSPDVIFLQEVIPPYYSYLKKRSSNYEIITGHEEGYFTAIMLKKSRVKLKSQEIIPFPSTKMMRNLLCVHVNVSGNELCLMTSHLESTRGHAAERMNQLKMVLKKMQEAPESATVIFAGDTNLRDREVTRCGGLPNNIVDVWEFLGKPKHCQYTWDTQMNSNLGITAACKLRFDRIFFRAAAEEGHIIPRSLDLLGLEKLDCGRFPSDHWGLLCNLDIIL
Test: Recombinant TDP2 assay
Assay type: biochemical
How it was run: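 Human recombinant TDP2 (25 pM) with 1 nM 18-mer 5'-phosphotyrosyl ssDNA, 3'-α32P-cordycepin-labelled. Reaction ran 15 min at room temperature in Tris-HCl pH 7.5, KCl, MgCl2, EDTA, DTT, BSA and Tween 20. Stopped with formamide loading buffer, then 16% denaturing PAGE and phosphorimaging densitometry of product. […] IC50 is 50% enzyme inhibition.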

[1] = read-out: TDP2 inhibitory activity IC50, mean ± SD from at least three independent experiments, recombinant TDP2

| Molecule | IC50 | IC50 [1] |
| --- | --- | --- |
| O=C(OCCc1ccc([N+](=O)[O-])cc1)c1noc2c1C(=O)c1cccnc1C2=O [Compound 62, 4-Nitrophenethyl 4,9-dioxo-4,9-dihydroisoxazolo[4,5-g]quinoline-3-carboxylate] | 11000 ± 3800 nM | – |
| O=C(OCCOC12CC3CC(CC(C3)C1)C2)c1noc2c1C(=O)c1cccnc1C2=O [Compound 63, 2-(((3 s,5s,7s)-Adamantan-1-yl)oxy)ethyl 4,9-dioxo-4,9-dihydroisoxazolo[4,5-g]quinoline-3-carboxylate] | – | 20000 ± 180 nM |
| O=C1c2ncccc2C(=O)c2c(COc3ccccc3)noc21 [Compound 65, 3-(Phenoxymethyl) isoxazolo[4,5-g]quinoline-4,9-dione] | 820 ± 280 nM | – |
| O=C1c2ncccc2C(=O)c2c(COc3ccccc3Cl)noc21 [Compound 66, 3-((2-Chlorophenoxy)methyl)isoxazolo[4,5-g]quinoline-4,9-dione] | – | 940 ± 240 nM |
| CS(=O)(=O)c1ccc(OCc2noc3c2C(=O)c2cccnc2C3=O)cc1 [Compound 67, 3-((4-(Methylsulfonyl)phenoxy)methyl)isoxazolo[4,5-g]quinoline-4,9-dione] | 990 ± 130 nM | – |
| N#Cc1ccc(OCc2noc3c2C(=O)c2cccnc2C3=O)cc1 [Compound 68, 4-((4,9-Dioxo-4,9-dihydroisoxazolo[4,5-g]quinolin-3-yl)methoxy)benzonitrile] | 740 ± 250 nM | – |
| N#Cc1ccc(OCc2noc3c2C(=O)c2cccnc2C3=O)cc1F [Compound 69, 4-((4,9-Dioxo-4,9-dihydroisoxazolo[4,5-g]quinolin-3-yl)methoxy)-2-fluorobenzonitrile] | 960 ± 200 nM | – |
| COc1ccc(-c2noc3c2C(=O)c2cccnc2C3=O)cc1OC [Compound 70, 3-(3,4-Dimethoxyphenyl)isoxazolo[4,5-g]quinoline-4,9-dione] | 460 ± 150 nM | – |
| N#Cc1ccc(-c2noc3c2C(=O)c2cccnc2C3=O)c(F)c1 [Compound 71, 4-(4,9-Dioxo-4,9-dihydroisoxazolo[4,5-g]quinolin-3-yl)-3-fluorobenzonitrile] | 740 ± 250 nM | – |
| Ethyl 2-isopropyl-4,9-dioxo-4,9-dihydrofuro[2,3-g]quinoline-3-carboxylate [Compound 37] | – | 37000 ± 2000 nM |
| Ethyl 2-isopropyl-4,9-dioxo-4,9-dihydrofuro[3,2-g]quinoline-3-carboxylate [Compound 38] | – | > 111000 nM |
